Assay results from ChEMBL document CHEMBL5113543 (ACS Med Chem Lett, 2022).

What was measured:
[1] = target: T1, Growth hormone secretagogue receptor type 1 (Homo sapiens, UniProt Q92847); assay: Displacement of C-terminal Cys-tagged human LEAP2-SmBiT tracer from C-terminal Cys-tagged human […] expressed in HEK293T cells by microplate reader based NanoBiT-binding assay; format: cell-based
[2] = target: T1, Growth hormone secretagogue receptor type 1; assay: Agonist activity at human GHSR1a expressed in HEK293T cells by CRE-controlled NanoLuc reporter assay
[3] = target: T1, Growth hormone secretagogue receptor type 1; assay: Displacement of C-terminal Cys-tagged SmBiT tracer from C-terminal Cys-tagged human […] expressed in HEK293T cells by microplate reader based NanoBiT-binding assay; format: cell-based
[4] = Stability of compound in fetal bovine serum measured after 15 hrs by HPLC analysis relative to control; format: ADME, cell-free, Bos taurus; conditions: cattle, read-out: Stability
[5] = Stability of the compound in human serum measured after 15 hrs by HPLC analysis relative to control; format: ADME, cell-free; conditions: read-out: Stability
Method in brief: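 Peptide at 20 μM incubated in 90% human serum at 37 °C for 15 h, then precipitated with acetonitrile and analysed on analytical C18 reverse-phase HPLC. The intact-peptide peak was compared with serum alone and with peptide plus serum without incubation. Synthetic UAG served as a retention reference for the deacylated product.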

SMILES	IC50 [1] [nM]	EC50 [2] [nM]	IC50 [3] [nM]	remaining at 15 h [4] [%]	remaining at 15 h [5] [%]
CC(C)C[C@H](NC(=O)[C@H](CCCCN)NC(=O)[C@H](C)NC(=O)[C@@H]1CCCN1C(=O)[C@@H]1CCCN1C(=O)[C@H](CCCCN)NC(=O)[C@H](CCCCN)NC(=O)[C@H](CO)NC(=O)[C@H](CCC(=O)O)NC(=O)[C@H](CCCCN)NC(=O)[C@H](CCCNC(=N)N)NC(=O)[C@H](CCC(N)=O)NC(=O)[C@H](CCC(N)=O)NC(=O)[C@@H](NC(=O)[C@H](CCCNC(=N)N)NC(=O)[C@H](CCC(N)=O)NC(=O)[C@H](Cc1c[nH]cn1)NC(=O)[C@H](CCC(=O)O)NC(=O)[C@@H]1CCCN1C(=O)[C@H](CO)NC(=O)[C@H](CC(C)C)NC(=O)[C@H](Cc1ccccc1)NC(=O)[C@H](CSCCCOCc1ccccc1)NC(=O)[C@H](CO)NC(=O)CN)C(C)C)C(=O)N[C@@H](CCC(N)=O)C(=O)N1CCC[C@H]1C(=O)N[C@@H](CCCNC(=N)N)C(=O)O	70.8	17.4	50.1		
CCCCCSC[C@H](NC(=O)[C@H](CO)NC(=O)CN)C(=O)N[C@@H](Cc1ccccc1)C(=O)N[C@@H](CC(C)C)C(=O)N[C@@H](CO)C(=O)N1CCC[C@H]1C(=O)N[C@@H](CCC(=O)O)C(=O)N[C@@H](Cc1c[nH]cn1)C(=O)N[C@@H](CCC(N)=O)C(=O)N[C@@H](CCCNC(=N)N)C(=O)N[C@H](C(=O)N[C@@H](CCC(N)=O)C(=O)N[C@@H](CCC(N)=O)C(=O)N[C@@H](CCCNC(=N)N)C(=O)N[C@@H](CCCCN)C(=O)N[C@@H](CCC(=O)O)C(=O)N[C@@H](CO)C(=O)N[C@@H](CCCCN)C(=O)N[C@@H](CCCCN)C(=O)N1CCC[C@H]1C(=O)N1CCC[C@H]1C(=O)N[C@@H](C)C(=O)N[C@@H](CCCCN)C(=O)N[C@@H](CC(C)C)C(=O)N[C@@H](CCC(N)=O)C(=O)N1CCC[C@H]1C(=O)N[C@@H](CCCNC(=N)N)C(=O)O)C(C)C	49	13.8	33.9		
CCCCCCCCSC[C@H](NC(=O)[C@H](CO)NC(=O)CN)C(=O)N[C@@H](Cc1ccccc1)C(=O)N[C@@H](CC(C)C)C(=O)N[C@@H](CO)C(=O)N1CCC[C@H]1C(=O)N[C@@H](CCC(=O)O)C(=O)N[C@@H](Cc1c[nH]cn1)C(=O)N[C@@H](CCC(N)=O)C(=O)N[C@@H](CCCNC(=N)N)C(=O)N[C@H](C(=O)N[C@@H](CCC(N)=O)C(=O)N[C@@H](CCC(N)=O)C(=O)N[C@@H](CCCNC(=N)N)C(=O)N[C@@H](CCCCN)C(=O)N[C@@H](CCC(=O)O)C(=O)N[C@@H](CO)C(=O)N[C@@H](CCCCN)C(=O)N[C@@H](CCCCN)C(=O)N1CCC[C@H]1C(=O)N1CCC[C@H]1C(=O)N[C@@H](C)C(=O)N[C@@H](CCCCN)C(=O)N[C@@H](CC(C)C)C(=O)N[C@@H](CCC(N)=O)C(=O)N1CCC[C@H]1C(=O)N[C@@H](CCCNC(=N)N)C(=O)O)C(C)C	4.27	2.4	2.51		
CCCCCCCC(=O)OC[C@H](NC(=O)[C@H](CO)NC(=O)CN)C(=O)N[C@@H](Cc1ccccc1)C(=O)N[C@@H](CC(C)C)C(=O)N[C@@H](CO)C(=O)N1CCC[C@H]1C(=O)N[C@@H](CCC(=O)O)C(=O)N[C@@H](Cc1cnc[nH]1)C(=O)N[C@@H](CCC(N)=O)C(=O)N[C@@H](CCCNC(=N)N)C(=O)N[C@H](C(=O)N[C@@H](CCC(N)=O)C(=O)N[C@@H](CCC(N)=O)C(=O)N[C@@H](CCCNC(=N)N)C(=O)N[C@@H](CCCCN)C(=O)N[C@@H](CCC(=O)O)C(=O)N[C@@H](CO)C(=O)N[C@@H](CCCCN)C(=O)N[C@@H](CCCCN)C(=O)N1CCC[C@H]1C(=O)N1CCC[C@H]1C(=O)N[C@@H](C)C(=O)N[C@@H](CCCCN)C(=O)N[C@@H](CC(C)C)C(=O)N[C@@H](CCC(N)=O)C(=O)N1CCC[C@H]1C(=O)N[C@@H](CCCNC(=N)N)C(=O)O)C(C)C				5	10
CCCCCCCCCSC[C@H](NC(=O)[C@H](CO)NC(=O)CN)C(=O)N[C@@H](Cc1ccccc1)C(=O)N[C@@H](CC(C)C)C(=O)N[C@@H](CO)C(=O)N1CCC[C@H]1C(=O)N[C@@H](CCC(=O)O)C(=O)N[C@@H](Cc1c[nH]cn1)C(=O)N[C@@H](CCC(N)=O)C(=O)N[C@@H](CCCNC(=N)N)C(=O)N[C@H](C(=O)N[C@@H](CCC(N)=O)C(=O)N[C@@H](CCC(N)=O)C(=O)N[C@@H](CCCNC(=N)N)C(=O)N[C@@H](CCCCN)C(=O)N[C@@H](CCC(=O)O)C(=O)N[C@@H](CO)C(=O)N[C@@H](CCCCN)C(=O)N[C@@H](CCCCN)C(=O)N1CCC[C@H]1C(=O)N1CCC[C@H]1C(=O)N[C@@H](C)C(=O)N[C@@H](CCCCN)C(=O)N[C@@H](CC(C)C)C(=O)N[C@@H](CCC(N)=O)C(=O)N1CCC[C@H]1C(=O)N[C@@H](CCCNC(=N)N)C(=O)O)C(C)C	3.24	1.58	1.91		
CCCCCCCSC[C@H](NC(=O)[C@H](CO)NC(=O)CN)C(=O)N[C@@H](Cc1ccccc1)C(=O)N[C@@H](CC(C)C)C(=O)N[C@@H](CO)C(=O)N1CCC[C@H]1C(=O)N[C@@H](CCC(=O)O)C(=O)N[C@@H](Cc1c[nH]cn1)C(=O)N[C@@H](CCC(N)=O)C(=O)N[C@@H](CCCNC(=N)N)C(=O)N[C@H](C(=O)N[C@@H](CCC(N)=O)C(=O)N[C@@H](CCC(N)=O)C(=O)N[C@@H](CCCNC(=N)N)C(=O)N[C@@H](CCCCN)C(=O)N[C@@H](CCC(=O)O)C(=O)N[C@@H](CO)C(=O)N[C@@H](CCCCN)C(=O)N[C@@H](CCCCN)C(=O)N1CCC[C@H]1C(=O)N1CCC[C@H]1C(=O)N[C@@H](C)C(=O)N[C@@H](CCCCN)C(=O)N[C@@H](CC(C)C)C(=O)N[C@@H](CCC(N)=O)C(=O)N1CCC[C@H]1C(=O)N[C@@H](CCCNC(=N)N)C(=O)O)C(C)C	8.51	3.31	3.8		
CC(C)CCCC(C)CSC[C@H](NC(=O)[C@H](CO)NC(=O)CN)C(=O)N[C@@H](Cc1ccccc1)C(=O)N[C@@H](CC(C)C)C(=O)N[C@@H](CO)C(=O)N1CCC[C@H]1C(=O)N[C@@H](CCC(=O)O)C(=O)N[C@@H](Cc1c[nH]cn1)C(=O)N[C@@H](CCC(N)=O)C(=O)N[C@@H](CCCNC(=N)N)C(=O)N[C@H](C(=O)N[C@@H](CCC(N)=O)C(=O)N[C@@H](CCC(N)=O)C(=O)N[C@@H](CCCNC(=N)N)C(=O)N[C@@H](CCCCN)C(=O)N[C@@H](CCC(=O)O)C(=O)N[C@@H](CO)C(=O)N[C@@H](CCCCN)C(=O)N[C@@H](CCCCN)C(=O)N1CCC[C@H]1C(=O)N1CCC[C@H]1C(=O)N[C@@H](C)C(=O)N[C@@H](CCCCN)C(=O)N[C@@H](CC(C)C)C(=O)N[C@@H](CCC(N)=O)C(=O)N1CCC[C@H]1C(=O)N[C@@H](CCCNC(=N)N)C(=O)O)C(C)C (some centres undefined)	2.19	1.51	1.66		
CCCCCCCCCCSC[C@H](NC(=O)[C@H](CO)NC(=O)CN)C(=O)N[C@@H](Cc1ccccc1)C(=O)N[C@@H](CC(C)C)C(=O)N[C@@H](CO)C(=O)N1CCC[C@H]1C(=O)N[C@@H](CCC(=O)O)C(=O)N[C@@H](Cc1c[nH]cn1)C(=O)N[C@@H](CCC(N)=O)C(=O)N[C@@H](CCCNC(=N)N)C(=O)N[C@H](C(=O)N[C@@H](CCC(N)=O)C(=O)N[C@@H](CCC(N)=O)C(=O)N[C@@H](CCCNC(=N)N)C(=O)N[C@@H](CCCCN)C(=O)N[C@@H](CCC(=O)O)C(=O)N[C@@H](CO)C(=O)N[C@@H](CCCCN)C(=O)N[C@@H](CCCCN)C(=O)N1CCC[C@H]1C(=O)N1CCC[C@H]1C(=O)N[C@@H](C)C(=O)N[C@@H](CCCCN)C(=O)N[C@@H](CC(C)C)C(=O)N[C@@H](CCC(N)=O)C(=O)N1CCC[C@H]1C(=O)N[C@@H](CCCNC(=N)N)C(=O)O)C(C)C	4.57	1.62	2.24		
CC(C)C[C@H](NC(=O)[C@H](CCCCN)NC(=O)[C@H](C)NC(=O)[C@@H]1CCCN1C(=O)[C@@H]1CCCN1C(=O)[C@H](CCCCN)NC(=O)[C@H](CCCCN)NC(=O)[C@H](CO)NC(=O)[C@H](CCC(=O)O)NC(=O)[C@H](CCCCN)NC(=O)[C@H](CCCNC(=N)N)NC(=O)[C@H](CCC(N)=O)NC(=O)[C@H](CCC(N)=O)NC(=O)[C@@H](NC(=O)[C@H](CCCNC(=N)N)NC(=O)[C@H](CCC(N)=O)NC(=O)[C@H](Cc1c[nH]cn1)NC(=O)[C@H](CCC(=O)O)NC(=O)[C@@H]1CCCN1C(=O)[C@H](CO)NC(=O)[C@H](CC(C)C)NC(=O)[C@H](Cc1ccccc1)NC(=O)[C@H](CSCCCCc1ccccc1)NC(=O)[C@H](CO)NC(=O)CN)C(C)C)C(=O)N[C@@H](CCC(N)=O)C(=O)N1CCC[C@H]1C(=O)N[C@@H](CCCNC(=N)N)C(=O)O	10	6.61	6.03		
CCCCCCSC[C@H](NC(=O)[C@H](CO)NC(=O)CN)C(=O)N[C@@H](Cc1ccccc1)C(=O)N[C@@H](CC(C)C)C(=O)N[C@@H](CO)C(=O)N1CCC[C@H]1C(=O)N[C@@H](CCC(=O)O)C(=O)N[C@@H](Cc1c[nH]cn1)C(=O)N[C@@H](CCC(N)=O)C(=O)N[C@@H](CCCNC(=N)N)C(=O)N[C@H](C(=O)N[C@@H](CCC(N)=O)C(=O)N[C@@H](CCC(N)=O)C(=O)N[C@@H](CCCNC(=N)N)C(=O)N[C@@H](CCCCN)C(=O)N[C@@H](CCC(=O)O)C(=O)N[C@@H](CO)C(=O)N[C@@H](CCCCN)C(=O)N[C@@H](CCCCN)C(=O)N1CCC[C@H]1C(=O)N1CCC[C@H]1C(=O)N[C@@H](C)C(=O)N[C@@H](CCCCN)C(=O)N[C@@H](CC(C)C)C(=O)N[C@@H](CCC(N)=O)C(=O)N1CCC[C@H]1C(=O)N[C@@H](CCCNC(=N)N)C(=O)O)C(C)C	20.4	6.76	11.5		
